Source: ChEMBL document CHEMBL1121617, “Antihypertensive ureidopiperidines” (1980)
Calls of active or inactive are those of the source. The calls are words filed in the database; no cut-off is given here.

How the values were obtained:
Rattus norvegicus [1] = experiment: The percent fall in systolic blood pressure at 1.5 / 4 h after peroral administration of 50 mg/kg in DOCA/saline hypertensive rats at 2 hr; format: functional, Artery; conditions: route oral
Rattus norvegicus [2] = experiment: The percent fall in systolic blood pressure at 1.5 / 4 hr after peroral administration of 50 mg/kg in DOCA/saline hypertensive rats at 24 hr; format: functional, Artery; conditions: route oral
Summary of the method: (§1)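 DOCA/saline hypertensive rats, four per group, dosed orally at 50, 25 or 10 mg/kg. Mean starting systolic pressure was recorded for each group. Systolic pressure was then read 2, 6 and 24 h after dosing and reported as percentage fall from the starting value.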

Rattus norvegicus [3] = experiment: The percent fall in systolic blood pressure at 1.5 / 4 hr after peroral administration of 25 mg/kg in DOCA/saline hypertensive rats at 24 hr; format: functional, Artery; conditions: route oral; summary of the method: as §1
Rattus norvegicus [4] = experiment: Starting systolic blood pressure at dose of 50 mg/kg in rat; format: functional, Artery
Summary of the method: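 Mean systolic blood pressure before dosing for each group of four DOCA/saline hypertensive rats given 50 mg/kg orally. It indicates how far hypertension was established.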

Rattus norvegicus [5] = experiment: The percent fall in systolic blood pressure at 1.5 / 4 hr after peroral administration of 25 mg/kg in DOCA/saline hypertensive rats at 6 hr; format: functional, Artery; conditions: route oral; summary of the method: as §1
Rattus norvegicus [6] = experiment: Starting systolic blood pressure at dose of 10 mg/kg; format: functional, Artery; summary of the method: as §1
Rattus norvegicus [7] = experiment: The percent fall in systolic blood pressure at 1.5 / 4 hr after peroral administration of 25 mg/kg in DOCA/saline hypertensive rats at 2 hr; format: functional, Artery; conditions: route oral; summary of the method: as §1
Rattus norvegicus [8] = experiment: The percent fall in systolic blood pressure at 1.5 / 4 hr after peroral administration of 50 mg/kg in DOCA/saline hypertensive rats at 6 hr; format: functional, Artery; conditions: route oral
Rattus norvegicus [9] = experiment: Starting systolic blood pressure at dose of 25 mg/kg; format: functional, Artery; summary of the method: as §1
Rattus norvegicus [10] = experiment: The percent fall in systolic blood pressure at 1.5 / 4 hr after peroral administration of 50 mg/kg in DOCA/saline hypertensive rats at 2 hr; Non significant; format: functional, organism-based; design: dose 50 mg/kg; conditions: Artery, at 50 mg/kg
Rattus norvegicus [11] = experiment: The percent fall in systolic blood pressure at 1.5 / 4 hr after peroral administration of 50 mg/kg in DOCA/saline hypertensive rats at 24 hr; Non significant; format: functional, organism-based; design: dose 50 mg/kg; conditions: Artery, at 50 mg/kg
Rattus norvegicus [12] = experiment: The percent fall in systolic blood pressure at 1.5 / 4 hr after peroral administration of 10 mg/kg in DOCA/saline hypertensive rats at 24 hr; Non significant, p>0.05; format: functional, organism-based; design: dose 10 mg/kg; conditions: Artery, at 10 mg/kg; summary of the method: as §1
Rattus norvegicus [13] = experiment: The percent fall in systolic blood pressure at 1.5 / 4 hr after peroral administration of 25 mg/kg in DOCA/saline hypertensive rats at 24 hr; Non significant, p>0.05; format: functional, organism-based; design: dose 25 mg/kg; conditions: Artery, at 25 mg/kg
Rattus norvegicus [14] = experiment: The percent fall in systolic blood pressure at 1.5 / 4 hr after peroral administration of 10 mg/kg in DOCA/saline hypertensive rats at 2 hr; format: functional, Artery; conditions: route oral; summary of the method: as §1
Rattus norvegicus [15] = experiment: The percent fall in systolic blood pressure at 1.5 / 4 hr after peroral administration of 10 mg/kg in DOCA/saline hypertensive rats at 6 hr; format: functional, Artery; conditions: route oral; summary of the method: as §1
Rattus norvegicus [16] = experiment: The percent fall in systolic blood pressure at 1.5 / 4 hr after peroral administration of 40 mg/kg in conscious renal hypertensive rats (RHR).; format: functional, Artery; conditions: route oral
Summary of the method: (§2)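 Conscious renal hypertensive rats, four per group, dosed orally. Starting systolic pressures were 160–200 mmHg. Percentage fall in systolic pressure was taken at 1.5 and/or 4 h after dosing. Falls under 10% were scored as ±.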

Rattus norvegicus [17] = experiment: The percent fall in systolic blood pressure at 1.5 / 4 hr after peroral administration of 10 mg/kg in DOCA/saline hypertensive rats at 24 hr; Non significant; format: functional, organism-based; design: dose 10 mg/kg; conditions: Artery, at 10 mg/kg
Rattus norvegicus [18] = experiment: The percent fall in systolic blood pressure after peroral administration of 50 mg/kg in DOCA/saline hypertensive rats at 24 hr; conditions: route oral
Rattus norvegicus [19] = experiment: The percent fall in systolic blood pressure at 1.5 / 4 hr after peroral administration of 10 mg/kg in DOCA/saline hypertensive rats at 6 h; Non significant, p>0.05; format: functional, organism-based; design: dose 10 mg/kg; conditions: Artery, at 10 mg/kg; summary of the method: as §1
Rattus norvegicus [20] = experiment: Percent fall in systolic blood pressure at 1.5 / 4 hr after peroral administration of 50 mg/kg in DOCA/saline hypertensive rats at 6 h; Non significant; format: functional, organism-based; design: dose 50 mg/kg; conditions: Artery, at 50 mg/kg
Rattus norvegicus [21] = experiment: The percent fall in systolic blood pressure at 1.5 / 4 hr after peroral administration of 50 mg/kg in conscious renal hypertensive rats (RHR).; format: functional, Artery; conditions: route oral
Summary of the method: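 Conscious renal hypertensive rats, four per group, with starting systolic pressures of 160-200 mmHg, were given a single oral dose. The value is the percentage fall in systolic pressure at 1.5 h, 4 h, or both after dosing. Falls below 10% are reported as ±.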

Rattus norvegicus [22] = experiment: The percent fall in systolic blood pressure at 1.5 / 4 h after peroral administration of 50 mg/kg in conscious DOCA/saline hypertensive rats at 24 hr; Non significant; format: functional, organism-based; design: dose 50 mg/kg; conditions: Artery, at 50 mg/kg; summary of the method: as §1
Rattus norvegicus [23] = experiment: The percent fall in systolic blood pressure at 1.5 / 4 hr after peroral administration of 75 mg/kg in conscious renal hypertensive rats (RHR).; format: functional, Artery; conditions: route oral; summary of the method: as §2
Rattus norvegicus [24] = experiment: The percent fall in systolic blood pressure at 1.5 / 4 hr after peroral administration of 10 mg/kg in DOCA/saline hypertensive rats at 24 hr; format: functional, Artery; conditions: route oral

SMILES | SP (Rattus norvegicus [4]) [mmHg] | Fall (Rattus norvegicus [5]) [%] | SP (Rattus norvegicus [6]) [mmHg] | Fall (Rattus norvegicus [7]) [%] | SP (Rattus norvegicus [9]) [mmHg] | Fall (Rattus norvegicus [11]) | Fall (Rattus norvegicus [8]) [%] | Fall (Rattus norvegicus [1]) [%] | Fall (Rattus norvegicus [14]) [%] | also measured
CN(C(=O)Nc1ccccc1)C1CCN(CCc2c[nH]c3ccccc23)CC1 | 174 | 38 | 168 | 44 | 180 | – | – | – | – | Fall (Rattus norvegicus [1]; 50 mg/kg): 54%; Fall (Rattus norvegicus [2]): 26%; Fall (Rattus norvegicus [3]): 20%; Fall (Rattus norvegicus [8]; 50 mg/kg): 52%
CCCCNC(=O)NC1CCN(CCc2c[nH]c3ccccc23)CC1 | 172 | – | – | – | – | Not significant | 29 | – | – | Fall (Rattus norvegicus [10]): Not significant
O=C(NC(=O)C1CCCCC1)NC1CCN(CCc2c[nH]c3ccccc23)CC1 | 173 | 54 | 170 | 54 | 181 | Not significant | 52 | 48 | 30 | Fall (Rattus norvegicus [12]): Non significant, p>0.05; Fall (Rattus norvegicus [13]): Not significant; Fall (Rattus norvegicus [15]): 27%
O=C(NC1CCN(CCc2c[nH]c3ccccc23)CC1)c1ccccc1 [INDORAMIN] | 198 | 29 | 197 | 25 | 178 | – | 45 | 41 | 33 | Fall (Rattus norvegicus [2]): 38%; Activity (Rattus norvegicus [16]): 38; Fall (Rattus norvegicus [13]): inactive; Fall (Rattus norvegicus [17]): inactive; Fall (Rattus norvegicus [15]): 31%
O=C(NC(=O)c1cccs1)NC1CCN(CCc2c[nH]c3ccccc23)CC1 | 193 | 46 | 169 | 43 | 171 | – | 38 | 47 | 50 | Fall (Rattus norvegicus [2]): 38%; Fall (Rattus norvegicus [12]): Not significant; Fall (Rattus norvegicus [13]): Not significant; Fall (Rattus norvegicus [15]): 46%
O=C(Nc1ccc(Cl)c(Cl)c1)NC1CCN(CCCC(=O)c2ccccc2)CC1 | 169 | – | – | – | – | – | 35 | 35 | – | Fall (Rattus norvegicus [18]): 18%
O=C(NC(=O)c1ccccc1)NC1CCN(CCc2c[nH]c3ccccc23)CC1 | 179 | 48 | 178 | 51 | 171 | – | 49 | 49 | 36 | Fall (Rattus norvegicus [2]): 38%; Activity (Rattus norvegicus [16]): 48; Fall (Rattus norvegicus [12]): Not significant; Fall (Rattus norvegicus [3]): 21%; Fall (Rattus norvegicus [19]): Not significant
O=C(Nc1ccccc1)NC1CCN(CCCC(=O)c2ccccc2)CC1 | 205 | – | – | – | – | Not significant | 24 | 31 | – | Activity (Rattus norvegicus [16]): 39
O=C(NC(=O)c1ccccc1)NC1CCN(CCCC(=O)c2ccccc2)CC1 | 169 | 26 | 173 | 28 | 178 | Not significant | – | 21 | 22 | Fall (Rattus norvegicus [12]): Not significant; Fall (Rattus norvegicus [20]): Not significant; Fall (Rattus norvegicus [13]): Not significant; Fall (Rattus norvegicus [19]): Not significant
O=C(Nc1ccc(Cl)cc1)NC1CCN(CCCC(=O)c2ccccc2)CC1 | 200 | – | – | – | – | Not significant | 25 | 30 | – | –
O=C(CCCN1CCC(NC(=S)Nc2ccccc2)CC1)c1ccccc1 | – | – | – | – | – | – | – | – | – | Activity (Rattus norvegicus [21]): 20
O=C(Nc1ccccc1C(F)(F)F)NC1CCN(CCCC(=O)c2ccccc2)CC1 | 208 | – | – | – | – | Not significant | 20 | 20 | – | –
O=C(NC(=O)c1ccccc1)NC1CCN(CCCC(=O)c2ccc(F)cc2)CC1 | 184 | – | – | – | – | Not significant | 31 | 43 | – | –
O=C(Nc1cccc(C(F)(F)F)c1)NC1CCN(CCc2c[nH]c3ccccc23)CC1 | 208 | – | – | – | – | – | – | – | – | Fall (Rattus norvegicus [10]): Not significant; Fall (Rattus norvegicus [20]): Not significant; Fall (Rattus norvegicus [22]): Not significant
Cn1cc(CCN2CCC(NC(=O)NC(=O)c3ccccc3)CC2)c2ccccc21 | 172 | – | – | – | – | Not significant | 28 | 26 | – | –
COc1ccccc1OCC(O)CN1CCC(NC(=O)Nc2ccccc2)CC1 (configuration not stated) | 212 | – | – | – | – | – | – | 27 | – | Fall (Rattus norvegicus [18]): -27%; Fall (Rattus norvegicus [20]): Not significant
Cc1cccc(C)c1NC(=O)NC1CCN(CCc2c[nH]c3ccccc23)CC1 | – | – | – | – | – | – | – | – | – | Activity (Rattus norvegicus [23]): <10
O=C(NC(=O)c1cccs1)NC1CCN(CCCC(=O)c2ccc(F)cc2)CC1 | 179 | 28 | 171 | 35 | 174 | – | 45 | 49 | 48 | Fall (Rattus norvegicus [2]): 21%; Fall (Rattus norvegicus [24]): 16%; Fall (Rattus norvegicus [13]): Not significant; Fall (Rattus norvegicus [15]): 36%
